Reference: the M2OR odorant receptor database

Experiments:
Settings in all cases: stereoisomer not certain
[1] = biological target: T1, UniProt Q8VGM2
T1 sequence (whole entry): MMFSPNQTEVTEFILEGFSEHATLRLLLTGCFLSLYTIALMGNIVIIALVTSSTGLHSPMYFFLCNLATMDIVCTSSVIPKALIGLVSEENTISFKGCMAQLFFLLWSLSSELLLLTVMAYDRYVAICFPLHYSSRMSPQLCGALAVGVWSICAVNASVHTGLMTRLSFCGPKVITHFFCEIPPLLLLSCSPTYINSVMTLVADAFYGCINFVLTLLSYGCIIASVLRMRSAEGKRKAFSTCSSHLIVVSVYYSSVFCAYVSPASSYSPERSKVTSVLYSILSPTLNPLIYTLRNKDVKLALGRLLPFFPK
Outline: (§1)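 Each entry records the cell line, G-protein, co-transfected protein and tags used. Methods varied with the source, often transient luciferase assays in mammalian cell lines. A receptor–molecule pair is called responsive (active) if the original authors judged its signal statistically different from baseline and non-responsive (inactive) otherwise.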

[2] = biological target: T2, UniProt Q8VGP6
T2 sequence (whole entry): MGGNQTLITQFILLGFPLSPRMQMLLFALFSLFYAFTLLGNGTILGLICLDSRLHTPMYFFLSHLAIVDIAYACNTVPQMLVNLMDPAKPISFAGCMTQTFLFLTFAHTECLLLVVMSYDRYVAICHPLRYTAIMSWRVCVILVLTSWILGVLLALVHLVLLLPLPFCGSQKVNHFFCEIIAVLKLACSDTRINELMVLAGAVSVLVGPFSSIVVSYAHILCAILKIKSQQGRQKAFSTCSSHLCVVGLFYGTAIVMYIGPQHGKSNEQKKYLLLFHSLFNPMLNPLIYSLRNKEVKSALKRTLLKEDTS
Outline: as §1

[3] = biological target: T3, UniProt Q8VGQ3
T3 sequence (whole entry): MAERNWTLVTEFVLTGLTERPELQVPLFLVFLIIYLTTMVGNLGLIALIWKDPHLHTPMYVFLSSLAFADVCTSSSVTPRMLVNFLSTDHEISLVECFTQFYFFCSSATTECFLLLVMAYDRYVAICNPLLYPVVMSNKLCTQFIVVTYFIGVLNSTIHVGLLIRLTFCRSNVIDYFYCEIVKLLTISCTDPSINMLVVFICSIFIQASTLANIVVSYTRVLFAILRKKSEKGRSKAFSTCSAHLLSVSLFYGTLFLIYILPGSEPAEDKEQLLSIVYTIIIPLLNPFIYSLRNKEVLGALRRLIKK
Outline: as §1

[4] = biological target: T4, UniProt Q8VGT4
T4 sequence (whole entry): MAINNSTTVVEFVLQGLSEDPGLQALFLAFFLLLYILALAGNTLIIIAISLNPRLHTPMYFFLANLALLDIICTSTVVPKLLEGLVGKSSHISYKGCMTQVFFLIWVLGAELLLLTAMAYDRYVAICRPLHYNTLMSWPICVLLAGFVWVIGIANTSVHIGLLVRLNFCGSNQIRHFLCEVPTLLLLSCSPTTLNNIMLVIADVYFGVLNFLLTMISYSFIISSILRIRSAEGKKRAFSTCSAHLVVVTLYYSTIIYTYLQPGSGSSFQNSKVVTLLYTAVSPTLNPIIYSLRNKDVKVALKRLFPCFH
Outline: as §1

[5] = biological target: T5, UniProt Q8VGU3
T5 sequence (whole entry): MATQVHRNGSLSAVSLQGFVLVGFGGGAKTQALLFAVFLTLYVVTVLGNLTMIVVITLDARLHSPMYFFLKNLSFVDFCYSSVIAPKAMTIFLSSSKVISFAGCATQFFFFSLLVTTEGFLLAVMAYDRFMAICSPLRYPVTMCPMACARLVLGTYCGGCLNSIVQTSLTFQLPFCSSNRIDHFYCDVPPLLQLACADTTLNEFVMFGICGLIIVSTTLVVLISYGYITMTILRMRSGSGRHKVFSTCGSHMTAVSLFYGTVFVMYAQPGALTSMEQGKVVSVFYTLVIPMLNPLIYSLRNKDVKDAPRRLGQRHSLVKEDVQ
Outline: as §1

[6] = biological target: T6, UniProt Q8VGV1
T6 sequence (whole entry): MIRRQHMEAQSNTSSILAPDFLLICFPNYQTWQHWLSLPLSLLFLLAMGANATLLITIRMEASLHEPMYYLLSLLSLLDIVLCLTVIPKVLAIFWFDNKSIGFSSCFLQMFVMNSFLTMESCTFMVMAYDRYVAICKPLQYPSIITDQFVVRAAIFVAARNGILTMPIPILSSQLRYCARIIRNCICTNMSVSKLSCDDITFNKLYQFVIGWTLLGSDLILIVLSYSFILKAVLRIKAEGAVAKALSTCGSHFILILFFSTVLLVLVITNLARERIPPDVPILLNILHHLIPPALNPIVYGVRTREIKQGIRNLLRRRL
Outline: as §1

[7] = biological target: T7, UniProt Q8VGV7
T7 sequence (whole entry): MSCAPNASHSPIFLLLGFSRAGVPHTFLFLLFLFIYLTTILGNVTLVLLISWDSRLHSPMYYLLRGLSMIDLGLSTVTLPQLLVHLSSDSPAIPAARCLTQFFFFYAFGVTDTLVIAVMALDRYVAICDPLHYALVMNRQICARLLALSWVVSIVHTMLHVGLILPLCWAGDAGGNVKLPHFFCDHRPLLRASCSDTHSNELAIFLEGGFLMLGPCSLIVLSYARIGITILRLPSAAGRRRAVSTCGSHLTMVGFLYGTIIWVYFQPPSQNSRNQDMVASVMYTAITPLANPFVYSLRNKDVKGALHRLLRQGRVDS
Outline: as §1

[8] = biological target: T8, UniProt Q8VGX3
T8 sequence (whole entry): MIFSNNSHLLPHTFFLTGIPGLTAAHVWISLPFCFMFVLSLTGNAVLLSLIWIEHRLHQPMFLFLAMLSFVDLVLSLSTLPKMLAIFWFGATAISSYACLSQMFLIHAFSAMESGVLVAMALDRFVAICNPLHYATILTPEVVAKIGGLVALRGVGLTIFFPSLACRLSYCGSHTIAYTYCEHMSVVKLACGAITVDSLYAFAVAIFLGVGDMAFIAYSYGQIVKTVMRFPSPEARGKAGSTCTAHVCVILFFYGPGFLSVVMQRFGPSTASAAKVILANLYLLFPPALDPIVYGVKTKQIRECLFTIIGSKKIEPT
Outline: as §1

[9] = biological target: T9, UniProt Q8VGX5
T9 sequence (whole entry): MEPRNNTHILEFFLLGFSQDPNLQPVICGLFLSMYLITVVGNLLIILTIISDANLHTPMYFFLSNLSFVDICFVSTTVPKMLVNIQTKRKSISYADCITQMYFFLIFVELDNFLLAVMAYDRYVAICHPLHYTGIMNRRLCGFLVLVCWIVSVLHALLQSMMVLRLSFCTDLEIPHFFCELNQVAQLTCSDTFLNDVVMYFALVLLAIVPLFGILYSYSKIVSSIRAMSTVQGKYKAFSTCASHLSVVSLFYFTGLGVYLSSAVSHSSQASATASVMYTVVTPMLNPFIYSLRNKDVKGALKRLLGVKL
Outline: as §1

[10] = biological target: T10, UniProt Q8VGW5
T10 sequence (whole entry): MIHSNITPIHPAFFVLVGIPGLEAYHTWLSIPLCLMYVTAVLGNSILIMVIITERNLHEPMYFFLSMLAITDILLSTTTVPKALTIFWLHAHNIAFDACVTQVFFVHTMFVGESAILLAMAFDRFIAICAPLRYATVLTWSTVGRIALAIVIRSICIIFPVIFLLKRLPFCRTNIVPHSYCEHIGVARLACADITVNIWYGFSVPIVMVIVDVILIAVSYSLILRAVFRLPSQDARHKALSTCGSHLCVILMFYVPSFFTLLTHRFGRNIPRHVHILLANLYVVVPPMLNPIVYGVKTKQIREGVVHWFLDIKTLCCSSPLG
Outline: as §1

Measured: odorant receptor agonist call

COc1cc(C(=O)O)ccc1O
not listed: [10]
inactive: all other assays above

Cc1ccc(C(C)C)cc1
inactive: [5] | [7] | [8] | [9]

CC(C)CCN
inactive: [5] | [7] | [8] | [9]

C=C1C2CCC(C2)C1(C)C (centres undefined)
inactive: [5] | [7] | [8] | [9]

OCC=Cc1ccccc1
inactive: [5] | [7] | [8] | [9]

C=C(C)C1CCC(C)C(O)C1 (centres undefined)
inactive: [5] | [7] | [8]
active: [9]

CC1(C)CC(=O)CC(=O)C1
inactive: [5] | [7] | [8] | [9]

C=CC(=O)CCCCC
inactive: [5] | [7] | [8] | [9]

OCCCCCCCCCO
inactive: [5] | [7] | [8] | [9]

CCCCOC(=O)C(C)OC(=O)CCC (centres undefined)
inactive: [1] | [2] | [3] | [4] | [6] | [9]

CC(CC=O)CCCC(C)(C)O (centres undefined)
inactive: [5] | [7] | [8] | [9]

CCCCCCCCCS
active: [2]
not listed: [10]
inactive: all other assays above

CCC(C(=O)O)c1ccccc1 (centres undefined)
inactive: [1] | [2] | [3] | [4] | [6] | [9]

C=C(C)C1CCC2(C)OC2C1 (centres undefined)
inactive: [5] | [7] | [8] | [9]

O=c1ccc2ccccc2o1
active: [9]
inactive: [1] | [2] | [3] | [4] | [6]

CCCCCCC(C=O)=Cc1ccccc1
inactive: [5] | [7] | [8] | [9]

CC(=O)C1(C)CC2=C(CCCC2(C)C)CC1C (centres undefined)
active: [7]
inactive: [5] | [8] | [9]

CC1CCC(C(C)C)C(=O)C1 (centres undefined)
inactive: [5] | [7] | [8] | [9]

CCCCCCCC(=O)[O-].[H+]
active: [6]
not listed: [5] | [7] | [8]
inactive: all other assays above

CCCCCCCCCCCO
inactive: [5] | [7] | [8] | [9]

CCCCCCC(=O)[O-].[H+]
not listed: [5] | [7] | [8]
inactive: all other assays above

COc1nccnc1C
inactive: [5] | [7] | [8] | [9]

CCCCCC(C=O)=Cc1ccccc1
inactive: [5] | [7] | [8] | [9]

CSSSC
inactive: [5] | [7] | [8] | [9]

CCCCCO
inactive: [1] | [2] | [3] | [4] | [6] | [9]

O=C([O-])CCCCCCCC(=O)[O-].[H+].[H+]
inactive: [5] | [7] | [10] | [8] | [9]

CCCCC=O
active: [10]
inactive: [5] | [7] | [8] | [9]

c1ccc2ncccc2c1
inactive: [5] | [7] | [8]
active: [9]

CNc1ccccc1C(=O)OC
inactive: [5] | [7] | [8]
active: [9]

CCCC(C)=O
not listed: [5] | [7] | [8]
inactive: all other assays above
